We go through 20 molecules from ChEMBL document CHEMBL3352304, “Synthesis and evaluation of 3-salicyloylpyridine derivatives as cytotoxic mitochondrial apoptosis inducers” (Bioorg Med Chem Lett, 2014).

By IC50 is commonly meant the point on the concentration scale where inhibition reaches its midpoint.

Activity calls are given as the source filed them. The calls are words filed in the database; no cut-off is given here.

The test system of one assay is MCF7. As to the kind of experiment: Cytotoxicity against human MCF7 cells after 48 hrs by SRB assay. Conditions: MCF7, 48 h. It is filed as functional, cell-based.
A short description of assay [1]: Cytotoxicity against human IMR32 cells after 48 hrs by SRB assay. It is filed as functional, cell-based. Conditions: IMR-32, 48 h. (The SRB assay estimates cell density from bound dye.)
A short description of assay [2]: Cytotoxicity against human PC3 cells after 48 hrs by SRB assay. It is filed as functional, cell-based. The settings on record: PC-3, 48 h.
The test system of another assay is HeLa. In words: Cytotoxicity against human HeLa cells after 48 hrs by SRB assay. Format: functional, cell-based.
Assay [3] is described as follows: Cytotoxicity against human Hep cells after 48 hrs by SRB assay. Format: functional, cell-based.
Assay [4] concerns PC-3. In words: Induction of apoptosis in human PC3 cells at 2 uM incubated for 12 hrs by DAPI staining based confocal laser microscopy. It is filed as functional, cell-based. The essentials: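 PC-3 human prostate cancer cells (1 × 10⁶ in 1 ml medium) grown to confluence for 24 h at 37 °C, 5% CO₂, then exposed 12 h. Medium replaced with serum-free medium and cells stained with DAPI for 1 h at 37 °C. Nuclear and cell morphology imaged by laser scanning confocal fluorescence microscopy against untreated control cells.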

Assay [5] concerns PC-3. In words: Induction of apoptotic morphological changes in human PC3 cells assessed as spherical cell shape changes at cytotoxic IC50 level incubated for 12 hrs by DAPI staining based confocal laser microscopy. Format: functional. In a few lines:
(§1)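 PC-3 cells (1 × 10⁶) in 1 ml medium in 24-well plates grown to confluence 24 h at 37 °C, 5% CO₂, then exposed to test compound at its IC₅₀ for 12 h; camptothecin 2 µM as positive control. Medium replaced with serum-free medium, cells stained with DAPI (10 mM) 1 h at 37 °C and imaged by laser scanning confocal fluorescence microscopy against untreated control.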

Assay [6] relates to PC-3. As to the kind of experiment: Induction of apoptotic morphological changes in human PC3 cells assessed as plasma membrane blebbing at cytotoxic IC50 level incubated for 12 hrs by DAPI staining based confocal laser microscopy. Format: functional, cell-based. In a few lines: as §1
In assay [7] the test system is PC-3. In words: Induction of apoptotic morphological changes in human PC3 cells assessed as increase in apoptotic bodies at cytotoxic IC50 level incubated for 12 hrs by DAPI staining based confocal laser microscopy. Format: functional, cell-based. In a few lines: as §1
For assay [8], the system named is PC-3. As to the kind of experiment: Induction of apoptotic morphological changes in human PC3 cells assessed as plasma membrane blebbing at cytotoxic IC50 level incubated for 12 hrs by scanning electron microscopy. It is filed as functional, cell-based. In a few lines: (§2)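 PC-3 cells incubated with test compound at its IC₅₀ for 12 h, with 2 µM camptothecin as positive control and untreated cells as control; cell surface morphology examined by scanning electron microscopy.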

Assay [9] relates to PC-3. As to the kind of experiment: Induction of apoptotic morphological changes in human PC3 cells assessed as cell size condensation at cytotoxic IC50 level incubated for 12 hrs by scanning electron microscopy. Format: functional, cell-based. In a few lines: as §2
Assay [10] relates to PC-3. As to the kind of experiment: Induction of apoptotic morphological changes in human PC3 cells assessed as cell surface smoothening at cytotoxic IC50 level incubated for 12 hrs by scanning electron microscopy. It is filed as functional, cell-based. The essentials: as §2
For assay [11], the system named is PC-3. In words: Reduction in mitochondrial membrane potential in human PC3 cells incubated for 12 hrs by rhodamine-123 dye based spectrofluorimetry. Format: functional, cell-based. The essentials: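 PC-3 cells (1 × 10⁶) in 24-well plates incubated with or without test compound at 1, 5 and 10 µM for 12 h at 37 °C, 5% CO₂, washed with PBS, then loaded with rhodamine-123 1 h in serum-free medium. Fluorescence read in a plate reader at excitation 480 nm / emission 530 nm; shown with SD.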

In assay [12] the test system is PC-3. In words: Induction of intracellular ROS generation in human PC3 cells incubated for 12 hrs by DCFH-DA dye based spectrofluorimetry. Format: functional, cell-based. In a few lines:
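PC-3 cells plated at 1 × 10⁶ cells/dish in 24-well plates, adhered 6 h, then grown with or without test compound at 5, 10 and 15 µM for 12 h; DCFH-DA added 30 min before end. Trypsinized plus floating cells collected, 1 × 10⁶ cells pelleted, resuspended in ice-cold PBS (1.0 ml) and intracellular peroxides measured by spectrofluorimetry.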

`C=CCOc1ccc(F)cc1C(=O)c1cccnc1`: the IC50 with MCF7 is above 100 µM; in [1], 91 µM; in [2], above 100 µM; with HeLa it was 93 µM; in assay [3] it was above 100 µM.
`C=CCOc1ccccc1C(=O)c1cccnc1`: the 50% inhibitory concentration (IC50) in the assay on MCF7 was above 100 µM; in [1], 44 µM; in [2] it was 55 µM; in the assay with HeLa, above 100 µM; in assay [3], above 100 µM.
As to `O=C(c1cccnc1)c1cc(F)ccc1O`, the IC50 in the assay with MCF7 was 27.8 µM; in assay [1], 6.21 µM; in [2], 11.8 µM; in the assay with HeLa, 27 µM; in [3] it was 12 µM.
The matching figures for `O=C(c1cccnc1)c1ccc(Br)cc1O`: above 100 µM, 89 µM, 88.6 µM, 37 µM and 85 µM.
For the molecule `C=CCOc1c(Cl)cccc1C(=O)c1cccnc1`, the IC50 in the assay with MCF7 is above 100 µM; in assay [1] it was 94 µM; in assay [2], above 100 µM; in the assay on HeLa it was 100 µM; in [3] it was 92 µM.
Consider `O=C(c1cccnc1)c1cc(Cl)cc(Cl)c1O`, for which the IC50 in the assay on MCF7 is 29.6 µM; in assay [1] it was 28.8 µM; in assay [2] it was 28.7 µM; in the assay on HeLa, above 100 µM; in assay [3], 27 µM.
On to `O=c1[nH]cc(F)c(=O)[nH]1` [FLUOROURACIL], for which the figures for the IC50 in [1] and in assay [3] were 1.3 µM and 0.5 µM, respectively.
`CO[C@@]12[C@H](COC(N)=O)C3=C(C(=O)C(C)=C(N)C3=O)N1C[C@@H]1N[C@@H]12` [MITOMYCIN] showed a half-inhibitory concentration (IC50) in assay [2] of 1.5 µM.
As for `O=C(c1cccnc1)c1cc(Br)ccc1O`, the IC50 turned out to be 53.5 µM in the assay on MCF7; 23.4 µM in assay [1]; 60.2 µM in assay [2]; 29 µM in the assay on HeLa; 29 µM in assay [3].
As for `O=C(c1cccnc1)c1cc(Cl)ccc1O`, the IC50 in the assay with MCF7 turned out to be 29 µM; in [1], 19.5 µM; in assay [2], 24.8 µM; with HeLa, 24 µM; in assay [3] it was 27 µM.
The corresponding values for `C=CCOc1ccc(C)cc1C(=O)c1cccnc1` are 84 µM, 87 µM, 98 µM, 94 µM and 72 µM.
On to `O=C(c1cccnc1)c1ccccc1O`, for which the concentration for half-maximal inhibition (IC50) in the assay on MCF7 is 24.6 µM; in assay [1], 33.7 µM; in assay [2], 33.4 µM; in the assay on HeLa, 33 µM; in assay [3], 31 µM.
For `C=CCOc1cc(Br)ccc1C(=O)c1cccnc1`, the IC50 is above 100 µM in the assay on MCF7; 98 µM in assay [1]; above 100 µM in assay [2]; above 100 µM in the assay on HeLa; above 100 µM in assay [3].
As to `CC[C@@]1(O)C(=O)OCc2c1cc1n(c2=O)Cc2cc3ccccc3nc2-1`, the outcome in the assay on PC-3 [4] was Active.
Turning to `O=C(c1cccnc1)c1cccc(Cl)c1O`, the IC50 in the assay with MCF7 was 26.7 µM; in assay [1], 26 µM; in [2], 31.5 µM; with HeLa it was 21 µM; in assay [3], 28 µM.
The corresponding values for `C=CCOc1ccc(Cl)cc1C(=O)c1cccnc1` are 54 µM, 91 µM, above 100 µM, 75 µM and above 100 µM.
As for `C=CCOc1c(Cl)cc(Cl)cc1C(=O)c1cccnc1`, the IC50 in the assay on MCF7 was 85 µM; in assay [1], 52 µM; in assay [2], 96 µM; in the assay with HeLa it was 34 µM; in [3] it was above 100 µM.
`Cc1ccc(O)c(C(=O)c2cccnc2)c1`: the IC50 in the assay on MCF7 was determined as 8.04 µM; in assay [1] it was 5.54 µM; in [2] it was 10 µM; with HeLa, 26 µM; in [3] it was 11 µM. Further, the result with PC-3 [5], with PC-3 [6], with PC-3 [7], in the assay on PC-3 [8], with PC-3 [9] and in the assay with PC-3 [10] was Active. Further, the Activity result in the assay on PC-3 [11] and in the assay on PC-3 [12] was “Dose-dependent effect” throughout.
In the assay on MCF7, `CC(=O)O[C@H]1C(=O)[C@@]2(C)[C@H]([C@H](OC(=O)c3ccccc3)[C@]3(O)C[C@H](OC(=O)[C@H](O)[C@@H](NC(=O)c4ccccc4)c4ccccc4)C(C)=C1C3(C)C)[C@]1(OC(C)=O)CO[C@@H]1C[C@@H]2O` [PACLITAXEL] came in with an IC50 of 0.2 µM.
As for `C=CCOc1ccc(Br)cc1C(=O)c1cccnc1`, the IC50 with MCF7 stood at 92 µM; in assay [1], 88 µM; in [2] it was 59 µM; in the assay with HeLa, 96 µM; in assay [3] it was 78 µM.
